Measured values: ChEMBL document CHEMBL2046346, “Discovery of phenylpropanoic acid derivatives containing polar functionalities as potent and orally bioavailable G protein-coupled receptor 40 agonists for the treatment of type 2 diabetes” (J Med Chem, 2012)
Calls of active or inactive are those of the source. No cut-off for these calls is given here.

Columns and labels:
HepG2 [1] = assay: Induction of apoptosis in human HepG2 cells assessed as caspase 3/7 activity at 10 uM after 24 hrs by caspase Glo assay relative to staurosporine; assay type: cell-based; conditions: hepg2, 24 h
Procedure, shortened: (§1)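 HepG2 cells seeded 2 × 10^4/well, treated 1 day in DMEM with 0.5% FBS, 2 mM L-glutamine, 1 mM pyruvate. Caspase-Glo 3/7 luminescence; activity = (compound − 1% DMSO)/(30 μM staurosporine − 1% DMSO) ×100, n = 3.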

HepG2 [2] = assay: Induction of apoptosis in human HepG2 cells assessed as caspase 3/7 activity at 30 uM after 24 hrs by caspase Glo assay relative to staurosporine; assay type: cell-based; conditions: hepg2, 24 h; procedure, shortened: as §1
[3] = biological target: T1, Free fatty acid receptor 1 (Homo sapiens, UniProt O14842); assay: Displacement of 3-[4-({2',6'-dimethyl-6-[(4-[3H])phenylmethoxy]biphenyl-3-yl}methoxy)phenyl] propanoic acid from human GPR40 receptor expressed in CHO cell membrane after 90 mins by liquid scintillation counting in the presence of 0.2% BSA; assay type: cell membranes
Procedure, shortened: (§2)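 Membranes from CHO lines stably expressing human or rat GPR40, buffer 25 mmol/L Tris-HCl pH 7.5, 5 mmol/L EDTA, protease inhibitors, 0.05% CHAPS, 0.2% fatty-acid-free BSA. Tritiated ligand at 2 or 6 nmol/L with graded test compound, 90 min room temperature, GF/C filtration, scintillation counting. Nonspecific binding: 10 μmol/L unlabeled ligand. IC50 by nonlinear regression, Ki = IC50/(1+[L]/Kd).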

[4] = Cytotoxicity against human HepG2 cells assessed as intracellular ATP level at 10 uM after 24 hrs by ATPlite assay relative to control; assay type: cell-based; conditions: read-out: Activity
Procedure, shortened: (§3)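 HepG2 cells seeded 2 × 10^4/well, treated 1 day in DMEM with 0.5% FBS, 2 mM L-glutamine, 1 mM pyruvate. ATP measured by ATPlite luminescence; % of 1% DMSO control (RLU ratio ×100), n = 3.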

Rattus norvegicus [5] = assay: Insulinotropic activity in po dosed fasted Wistar fatty rat assessed as increase in insulin secretion administered 30 mins prior to glucose-challenge by oral glucose tolerance test relative to vehicle treated control; assay type: functional, organism-based
Procedure, shortened: (§4)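 Thirteen-week-old female Wistar fatty rats, overnight fasted, grouped on body weight, PG, TG, NEFA (n = 6). Oral dose (0.1–1 mg/kg, 0.5% methylcellulose vehicle) 30 min before oral glucose 1 g/kg; tail-vein blood at 0, 10, 30, 60, 120 min; plasma glucose by analyzer, insulin by RIA.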

[6] = Cytotoxicity against human HepG2 cells assessed as intracellular ATP level at 30 uM after 24 hrs by ATPlite assay relative to control; assay type: cell-based; conditions: read-out: Activity; procedure, shortened: as §3
Rattus norvegicus [7] = assay: Induction of hypoglycemia in fasted Sprague-Dawley rat assessed as increase in insulin secretion level at 30 mg/kg, po after 30 mins; conditions: in vivo, 0.5 h
[8] = biological target: T1, Free fatty acid receptor 1; assay: Agonist activity at human GPR40 receptor expressed in CHO cells assessed as increase in intracellular calcium level for 90 secs by FLIPR assay in the presence of 0.1% BSA; assay type: functional, cell-based
Procedure, shortened: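 CHO dhfr cells stably expressing human GPR40 plated overnight, loaded 60 min at 37 °C with Fluo 4 AM (2.5 μg/mL), 2.5 mmol/L probenecid, 0.1% fatty acid-free BSA. Ca2+ rise after compound addition read 90 s; response scaled between vehicle (0%) and 10 μM γ-linolenic acid (100%).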

Rattus norvegicus [9] = assay: Induction of hypoglycemia in fasted Sprague-Dawley rat assessed as decrease in plasma glucose level below normal fasting level at 30 mg/kg, po; assay type: organism-based; parameters: dose 30 mg/kg, route oral; conditions: in vivo
Procedure, shortened: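 Eight-week-old male SD rats fasted overnight, grouped by body weight (n = 6), single oral dose in 0.5% methylcellulose vehicle; tail-vein blood before and 0.5, 1, 2, 3 h after dosing; plasma glucose by analyzer, insulin by ELISA; mean ± SD.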

Rattus norvegicus [10] = assay: Toxicity in rat assessed as adverse effect at 15 to 150 mg/kg, po after 4 weeks; assay type: organism-based; parameters: dose 15-150 mg/kg, route oral; conditions: in vivo, 672 h
Procedure, shortened: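 Normal rats dosed orally at 15, 50 and 150 mg/kg for 4 weeks; adverse effects recorded.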

[11] = biological target: Free fatty acid receptor 1 (Rattus norvegicus, UniProt Q8K3T4); assay: Displacement of 3-[4-({2',6'-dimethyl-6-[(4-[3H])phenylmethoxy]biphenyl-3-yl}methoxy)phenyl] propanoic acid from rat GPR40 receptor expressed in CHO cell membrane after 90 mins by liquid scintillation counting in the presence of 0.2% BSA; assay type: cell membranes; procedure, shortened: as §2
[12] = Lipophilicity, log D of the compound by RP-HPLC analysis; assay type: physicochemical
Rattus norvegicus [13] = assay: Insulinotropic activity in po dosed fasted Wistar fatty rat assessed as decrease in blood glucose level administered 30 mins prior to glucose-challenge by oral glucose tolerance test relative to vehicle treated control; assay type: functional, organism-based; procedure, shortened: as §4
Rattus norvegicus [14] = assay: Insulinotropic activity in fasted Wistar fatty rat assessed as decrease in blood glucose level at 0.3 mg/kg, po administered 30 mins prior to glucose-challenge by oral glucose tolerance test relative to vehicle treated control; assay type: functional, organism-based; parameters: dose 0.3 mg/kg; procedure, shortened: as §4
[15] = Metabolic stability in human hepatic microsomes; assay type: ADME; conditions: liver microsomes, read-out: Stability

T1 sequence (O14842 whole entry): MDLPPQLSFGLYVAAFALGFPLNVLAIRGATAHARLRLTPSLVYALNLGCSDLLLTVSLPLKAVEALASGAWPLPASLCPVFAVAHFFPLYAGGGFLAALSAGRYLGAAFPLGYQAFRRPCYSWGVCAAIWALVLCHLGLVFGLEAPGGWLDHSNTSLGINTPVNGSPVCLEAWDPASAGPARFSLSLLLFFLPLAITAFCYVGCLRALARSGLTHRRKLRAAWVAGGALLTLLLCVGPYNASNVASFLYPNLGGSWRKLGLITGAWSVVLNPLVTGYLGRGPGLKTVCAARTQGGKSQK
Free fatty acid receptor 1 (Rattus norvegicus, UniProt Q8K3T4), sequence (Q8K3T4 whole entry): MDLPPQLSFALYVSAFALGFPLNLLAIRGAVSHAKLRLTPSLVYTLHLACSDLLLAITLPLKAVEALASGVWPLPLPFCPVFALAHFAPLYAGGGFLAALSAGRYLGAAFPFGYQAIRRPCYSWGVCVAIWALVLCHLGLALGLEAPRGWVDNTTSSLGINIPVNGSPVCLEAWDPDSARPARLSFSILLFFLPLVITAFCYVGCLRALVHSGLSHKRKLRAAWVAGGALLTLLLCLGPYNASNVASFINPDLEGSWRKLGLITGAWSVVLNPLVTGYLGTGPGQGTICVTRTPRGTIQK

Ki [3]: 19 nM | EC50 [8]: 29 nM | Ki [11]: 4.5 nM | logD [12]: 2.14 | microsomal CLint [15]: 2 µL/min/mg
Structure (SMILES): Cc1cc(OCC2(O)CCS(=O)(=O)CC2)cc(C)c1-c1cccc(CNc2ccc(CCC(=O)O)c(F)c2)c1
Activity (HepG2 [1]): 0.8% | Activity (HepG2 [2]): 0.5% | viability at 24 h, 10 µM [4]: 88.1% | Activity (Rattus norvegicus [5]): Dose-dependent effect | viability at 24 h, 30 µM [6]: 75.9% | Activity (Rattus norvegicus [7]): Toxic | Activity (Rattus norvegicus [9]): Non-toxic | Activity (Rattus norvegicus [10]): Non-toxic | Activity (Rattus norvegicus [13]): Dose-dependent effect | Activity (Rattus norvegicus [14]): Active
